ChEMBL document CHEMBL3352769, “Discovery of glycine sulfonamides as dual inhibitors of sn-1-diacylglycerol lipase α and α/β-hydrolase domain 6” (J Med Chem, 2014)
Each block holds one molecule with its values, some of them ahead of it. Active and inactive are the calls of the source. No cut-off for these calls is given here.

Columns and labels:
[1] = target: T1, Diacylglycerol lipase-alpha (Homo sapiens, UniProt Q9Y4D2); assay: Inhibition of human DAGLalpha expressed in HEK293T cell membranes; assay type: cell-based, HEK-293T
T1 sequence (Q9Y4D2 whole entry): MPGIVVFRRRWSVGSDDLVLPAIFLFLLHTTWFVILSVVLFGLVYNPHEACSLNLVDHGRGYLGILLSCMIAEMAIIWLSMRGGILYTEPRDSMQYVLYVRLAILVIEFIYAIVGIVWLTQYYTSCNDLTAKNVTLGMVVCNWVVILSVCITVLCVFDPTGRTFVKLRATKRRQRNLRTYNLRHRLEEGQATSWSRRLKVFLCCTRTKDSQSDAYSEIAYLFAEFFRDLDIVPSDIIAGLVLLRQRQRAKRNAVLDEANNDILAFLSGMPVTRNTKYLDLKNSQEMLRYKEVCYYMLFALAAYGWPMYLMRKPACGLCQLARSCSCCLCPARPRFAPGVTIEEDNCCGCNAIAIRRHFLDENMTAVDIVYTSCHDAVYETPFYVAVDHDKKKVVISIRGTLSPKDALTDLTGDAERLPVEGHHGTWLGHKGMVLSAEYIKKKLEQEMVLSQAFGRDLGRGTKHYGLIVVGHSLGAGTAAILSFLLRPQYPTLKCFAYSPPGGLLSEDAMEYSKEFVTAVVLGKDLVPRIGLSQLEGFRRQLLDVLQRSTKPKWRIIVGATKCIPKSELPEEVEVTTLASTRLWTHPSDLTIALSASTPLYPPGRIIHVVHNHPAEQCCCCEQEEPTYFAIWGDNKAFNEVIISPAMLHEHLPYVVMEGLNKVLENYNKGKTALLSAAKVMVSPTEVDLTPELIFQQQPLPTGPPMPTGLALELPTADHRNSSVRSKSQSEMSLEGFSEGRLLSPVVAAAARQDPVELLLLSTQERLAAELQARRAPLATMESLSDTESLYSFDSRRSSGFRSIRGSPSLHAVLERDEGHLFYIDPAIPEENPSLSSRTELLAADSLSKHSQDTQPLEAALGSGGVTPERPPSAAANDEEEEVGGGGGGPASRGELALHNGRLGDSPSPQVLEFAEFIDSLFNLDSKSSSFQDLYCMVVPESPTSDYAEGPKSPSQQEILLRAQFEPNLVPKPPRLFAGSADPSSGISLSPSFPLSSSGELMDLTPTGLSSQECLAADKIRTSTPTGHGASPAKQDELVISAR
In short: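 Colorimetric biochemical assay using para-nitrophenylbutyrate as substrate with membranes from HEK293 cells overexpressing human DAGL-α.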

[2] = target: T2, Diacylglycerol lipase-alpha (Mus musculus) (UniProt Q6WQJ1); assay: Inhibition of MB064 labeling of DAGLalpha in mouse brain homogenates by activity based protein profiling assay
T2 sequence (whole entry): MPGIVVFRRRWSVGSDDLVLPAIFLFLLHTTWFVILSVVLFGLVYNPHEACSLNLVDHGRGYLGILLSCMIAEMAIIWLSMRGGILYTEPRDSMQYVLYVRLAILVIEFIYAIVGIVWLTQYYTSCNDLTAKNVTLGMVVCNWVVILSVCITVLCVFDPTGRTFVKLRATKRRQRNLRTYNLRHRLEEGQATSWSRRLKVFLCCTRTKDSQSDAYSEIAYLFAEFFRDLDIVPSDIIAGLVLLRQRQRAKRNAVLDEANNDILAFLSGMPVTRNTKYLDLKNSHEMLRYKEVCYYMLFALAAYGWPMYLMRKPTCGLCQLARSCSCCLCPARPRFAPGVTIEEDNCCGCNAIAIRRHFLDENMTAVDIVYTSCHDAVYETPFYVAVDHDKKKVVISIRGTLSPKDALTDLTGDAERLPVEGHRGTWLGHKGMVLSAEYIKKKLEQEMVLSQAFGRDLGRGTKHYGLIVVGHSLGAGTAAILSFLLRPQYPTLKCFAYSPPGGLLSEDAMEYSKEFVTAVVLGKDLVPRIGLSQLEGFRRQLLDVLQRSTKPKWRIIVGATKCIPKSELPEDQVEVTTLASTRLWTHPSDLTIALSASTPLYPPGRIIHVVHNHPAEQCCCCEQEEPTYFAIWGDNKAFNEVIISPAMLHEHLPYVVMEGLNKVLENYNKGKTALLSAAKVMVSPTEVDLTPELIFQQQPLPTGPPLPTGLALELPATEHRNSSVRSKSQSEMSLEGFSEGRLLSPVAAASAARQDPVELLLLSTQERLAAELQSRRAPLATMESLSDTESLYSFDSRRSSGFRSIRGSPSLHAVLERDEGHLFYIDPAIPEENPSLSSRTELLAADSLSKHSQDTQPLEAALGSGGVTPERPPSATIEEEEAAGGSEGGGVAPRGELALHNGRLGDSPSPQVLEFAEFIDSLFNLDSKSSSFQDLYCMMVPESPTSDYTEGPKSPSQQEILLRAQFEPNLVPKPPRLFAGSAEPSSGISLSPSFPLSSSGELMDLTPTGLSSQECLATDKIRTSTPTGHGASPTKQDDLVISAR

[3] = target: T3, Monoacylglycerol lipase ABHD6 (Homo sapiens, UniProt Q9BV23); assay: (§1) Inhibition of human ABHD6 expressed in HEK293T cell membranes assessed as reduction in glycerol production using 2-arachidonoyl glycerol substrate; assay type: cell-based, HEK-293T
T3 sequence (Q9BV23 whole entry): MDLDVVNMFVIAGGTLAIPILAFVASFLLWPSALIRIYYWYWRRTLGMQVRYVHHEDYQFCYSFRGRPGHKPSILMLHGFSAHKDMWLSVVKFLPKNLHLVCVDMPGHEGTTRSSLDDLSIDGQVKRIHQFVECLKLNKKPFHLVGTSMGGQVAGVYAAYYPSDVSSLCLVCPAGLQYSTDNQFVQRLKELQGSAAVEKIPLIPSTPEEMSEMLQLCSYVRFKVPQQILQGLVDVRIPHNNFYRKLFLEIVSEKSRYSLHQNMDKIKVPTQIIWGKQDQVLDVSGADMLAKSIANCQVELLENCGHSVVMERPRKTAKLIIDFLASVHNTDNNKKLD
In short: (§2)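 Human ABHD6 membranes from transiently transfected HEK293T (0.04 µg/µL final) in HEMNB buffer, pH 7.4, preincubated 30 min with inhibitor. 2-AG (25 µM) added with glycerol kinase/GPO/HRP (0.2 U/mL), 0.125 mM ATP and 10 µM Amplifu Red. Resorufin fluorescence read every 5 min for 75 min at 21°C; slopes over 10–35 min, normalized; N = 2, n = 2.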

[4] = target: T4, Monoacylglycerol lipase ABHD6 (Homo sapiens) (UniProt Q9BV23); assay: as §1; assay type: cell-based; details: HEK-293T; in short: as §2
T4 sequence (whole entry): T3 sequence (Q9BV23 whole entry)

[5] = species: Mus musculus; assay: Inhibition of MAGL labeling in mouse brain homogenates at 20 uM by activity based protein profiling assay; assay type: tissue-based
In short: (§3)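 Mouse brain membrane proteome (2.0 mg/mL) preincubated 30 min at rt with inhibitor or DMSO vehicle, then labeled 15 min at rt with ABP 1 (250 nM final) or TAMRA-FP (500 nM final). Gel-based read-out: lane band intensity corrected for total protein loading by Coomassie stain, vehicle set to 100%.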

[6] = target: T5, Monoacylglycerol lipase ABHD6 (Mus musculus) (UniProt Q8R2Y0); assay: Inhibition of TAMRA-FP labeling of ABHD6 in mouse brain homogenates at 20 uM by activity based protein profiling assay; assay type: tissue-based; details: in the assay text read “MB064” for “TAMRA-FP”; in short: as §3
T5 sequence (whole entry): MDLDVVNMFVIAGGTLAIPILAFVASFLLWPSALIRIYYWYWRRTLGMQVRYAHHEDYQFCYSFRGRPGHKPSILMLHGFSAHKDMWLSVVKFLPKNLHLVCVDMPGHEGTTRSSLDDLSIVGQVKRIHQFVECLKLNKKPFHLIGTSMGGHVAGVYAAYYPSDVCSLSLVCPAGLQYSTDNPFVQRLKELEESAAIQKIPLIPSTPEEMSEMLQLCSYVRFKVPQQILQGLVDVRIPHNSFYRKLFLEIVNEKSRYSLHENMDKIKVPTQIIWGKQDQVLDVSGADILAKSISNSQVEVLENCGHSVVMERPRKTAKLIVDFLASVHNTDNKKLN

[7] = target: T2, Diacylglycerol lipase-alpha (Mus musculus); assay: (§4) Inhibition of MB064 labeling of DAGLalpha in mouse brain homogenates by activity based protein profiling assay; assay type: tissue-based
In short: (§5)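 Endogenous DAGL-α in mouse brain membrane proteome: inhibitors at a range of concentrations, 30 min at rt, then probe 1 for 10 min at rt. Quenched in SDS sample buffer, resolved on 10% SDS-PAGE, fluorescence scanned. Remaining activity taken from integrated band intensity; IC50 from dose-response curve (SEM, n = 3).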

[8] = target: T6, Diacylglycerol lipase-alpha (Mus musculus, UniProt Q6WQJ1); assay: as §4; assay type: tissue-based; in short: as §5
T6 sequence (Q6WQJ1 whole entry): T2 sequence (whole entry)

[9] = target: T1, Diacylglycerol lipase-alpha; assay: Inhibition of human DAGLalpha expressed in HEK293T cell membranes assessed as reduction in hydrolysis of inhibition of [14C]-sn-1-oleoyl-2-arachidonoyl-glycerol; assay type: cell-based, HEK-293T

SMILES: CC1(C)CCc2cc(S(=O)(=O)N(CCN)Cc3ccc(Oc4ccccc4)cc3)ccc2O1
IC50 [1]: 512 nM

SMILES: CC1(C)CCc2cc(S(=O)(=O)N(CC(=O)O)Cc3cccc(Oc4ccc(C(F)(F)F)cn4)c3)ccc2O1
IC50 [1]: 143 nM

SMILES: COC(=O)CN(Cc1ccc(Oc2ccccc2)cc1)S(=O)(=O)c1ccc2c(c1)CCC(C)(C)O2
IC50 [1]: > 10000 nM

SMILES: O=C(O)CN(Cc1ccc(Oc2ccc(C(F)(F)F)cn2)cc1)S(=O)(=O)c1ccc(Cl)cc1
IC50 [1]: 302 nM

SMILES: CC1(C)CCc2cc(S(=O)(=O)N(Cc3cccc(Oc4ccccc4)c3)Cc3nnn[nH]3)ccc2O1
IC50 [1]: > 10000 nM

SMILES: CC1(C)CCc2cc(S(=O)(=O)N(CC(=O)O)Cc3ccc(Oc4ccc(C(F)(F)F)cn4)cc3)ccc2O1
inhibition [2]: Dose-dependent effect
Ki [3]: 2700 nM
inhibition [4]: Dose-dependent effect
IC50 [1]: 65 nM
inhibition [5]: inactive
inhibition [6]: Active
inhibition [7]: Dose-dependent effect
IC50 [8]: 743 nM

SMILES: CC1(C)CCc2cc(S(=O)(=O)N(CC(=O)O)Cc3ccc(Oc4ccccc4)cc3)ccc2O1
Ki [9]: 700 nM
inhibition [2]: Dose-dependent effect
Ki [3]: 800 nM
inhibition [4]: Dose-dependent effect
IC50 [1]: 18 nM
inhibition [5]: inactive
inhibition [6]: Active
inhibition [7]: Dose-dependent effect
IC50 [8]: 124 nM

SMILES: O=C(O)CN(Cc1cccc(Oc2ccccc2)c1)S(=O)(=O)c1ccc(Cl)cc1
IC50 [1]: 91 nM

SMILES: CC1(C)CCc2cc(S(=O)(=O)N(CCOC(=O)N3CCCCC3)Cc3cccc(Oc4ccccc4)c3)ccc2O1
IC50 [1]: > 10000 nM

SMILES: O=C(O)CN(Cc1ccc(Oc2ccccc2)cc1)C(=O)c1c(Cl)cccc1Cl
IC50 [1]: > 10000 nM

More lines, main results first:

IC50 [1]: 185 nM
SMILES: CC1(C)CCc2cc(S(=O)(=O)N(CC(=O)O)Cc3ccccc3Oc3ccccc3)ccc2O1

IC50 [1]: 695 nM
SMILES: O=C(O)CN(Cc1ccc(Oc2ccccc2)cc1)S(=O)(=O)c1c(Cl)cccc1Cl

IC50 [1]: > 10000 nM
SMILES: CC1(C)CCc2cc(S(=O)(=O)N(CC(=O)NCCOCCN)Cc3ccc(Oc4ccccc4)cc3)ccc2O1

inhibition [2]: Dose-dependent effect
Ki [3]: 18300 nM
inhibition [4]: Dose-dependent effect
IC50 [1]: 56 nM
inhibition [6]: Active
inhibition [7]: Dose-dependent effect
IC50 [8]: 355 nM
SMILES: CC1(C)CCc2cc(S(=O)(=O)N(CC(=O)O)Cc3cccc(Oc4ccccc4)c3)ccc2O1
inhibition [5]: inactive

IC50 [1]: 66 nM
SMILES: O=C(O)CN(Cc1ccc(Oc2ccccc2)cc1)S(=O)(=O)c1ccc(Cl)cc1

IC50 [1]: 1600 nM
SMILES: O=C(O)CN(Cc1cccc(Oc2ccccc2)c1)S(=O)(=O)c1c(Cl)cccc1Cl

IC50 [1]: > 10000 nM
SMILES: CC1(C)CCc2cc(S(=O)(=O)N(CC(N)=O)Cc3cccc(Oc4ccccc4)c3)ccc2O1

IC50 [1]: > 10000 nM
SMILES: O=C(O)CN(Cc1ccc(Oc2ccccc2)cc1)C(=O)c1ccc(Cl)cc1

IC50 [1]: > 10000 nM
SMILES: CC1(C)CCc2cc(S(=O)(=O)N(CCO)Cc3cccc(Oc4ccccc4)c3)ccc2O1

IC50 [1]: > 10000 nM
SMILES: CC1(C)CCc2cc(S(=O)(=O)N(CC#N)Cc3cccc(Oc4ccccc4)c3)ccc2O1

IC50 [1]: > 10000 nM
SMILES: O=C(O)CN(Cc1ccc(Oc2ccc(C(F)(F)F)cn2)cc1)C(=O)c1ccc(Cl)cc1
